In ChEMBL document CHEMBL1126036, “Quinolone antibacterial agents. Synthesis and structure-activity relationships of a series of amino acid prodrugs of racemic and chiral 7-(3-amino-1-pyrrolidinyl)quinolones. Highly soluble quinolone prodrugs with in vivo pseudomonas activity” (J Med Chem, 1992):
Converted amounts (≈) assume the structure as drawn.

How the values were obtained:
Pseudomonas aeruginosa = assay: In vitro antibacterial activity against gram negative Pseudomonas aeruginosa UI-18.; format: functional
Enterobacter cloacae = assay: In vitro antibacterial activity against gram negative Enterobacter cloacae MA 2646.; format: functional
Streptococcus pneumoniae [1] = assay: In vivo potency against acute systemic infection in mouse caused by Streptococcus pneumoniae SV-1 on oral administration by gavage.; format: functional; settings: read-out: PD50
Outline: (§1)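 Acute systemic mouse infection. A single oral dose was given by gavage at the time of challenge. Potency is reported as the median protective dose (PD50, mg/kg), determined by earlier published methods.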

Escherichia coli [2] = assay: In vitro antibacterial activity against gram negative Escherichia coli Vogel.; format: functional
[3] = Solubility (in 0.1 N HCl); format: physicochemical; settings: read-out: S
Outline: (§2)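 Solubility was measured either from HPLC peak areas at equilibrium or by a conventional weight-per-volume method. All solutions were held for 24 h before measurement.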

Staphylococcus aureus [4] = assay: In vitro antibacterial activity against gram positive Staphylococcus aureus H-228.; format: functional
Enterococcus faecalis = assay: In vitro antibacterial activity against gram positive Enterococcus faecalis MGH-2.; format: functional
Mus musculus [5] = assay: In vivo potency against acute systemic infection in mouse caused by Streptococcus pyogenes C-203 on subcutaneous injection; format: functional; settings: sc, read-out: PD50
Outline: (§3)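 Acute systemic mouse infection. A single subcutaneous dose was injected at the time of challenge. Potency is reported as the median protective dose (PD50, mg/kg), determined by earlier published methods.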

[6] = Solubility (at pH 7.4); format: physicochemical; settings: buffer, read-out: S; outline: as §2
Streptococcus pneumoniae [7] = assay: In vitro antibacterial activity against gram positive Streptococcus pneumoniae SV-1.; format: functional
Mus musculus [8] = assay: In vivo potency against acute systemic infection in mouse caused by Streptococcus pyogenes C-203 on oral administration by gavage; format: functional; settings: read-out: PD50; outline: as §1
[9] = biological target: DNA gyrase (Escherichia coli) (UniProt P0AES6+P0AES4); assay: In vitro concentration inhibiting DNA gyrase induced cleavage in Escherichia coli H560.; format: functional
Outline: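 DNA gyrase test run as described in earlier work. The value is the drug concentration (µg/mL) needed to cause DNA cleavage.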

Streptococcus pneumoniae [10] = assay: In vivo potency against acute systemic infection in mouse caused by Streptococcus pneumoniae SV-1 on subcutaneous injection.; format: functional; settings: sc, read-out: PD50; outline: as §3
Mus musculus [11] = assay: In vivo potency against acute systemic infection in mouse caused by Pseudomonas aeruginosa UI-18 on oral administration by gavage.; format: functional; settings: read-out: PD50; outline: as §1
Mus musculus [12] = assay: In vivo potency against acute systemic infection in mouse caused by Pseudomonas aeruginosa. UI-18. on subcutaneous injection.; format: functional; settings: sc, read-out: PD50; outline: as §3
Escherichia coli [13] = assay: In vivo potency against acute systemic infection in mouse caused by Escherichia coli Vogel on oral administration by gavage.; format: functional; settings: read-out: PD50; outline: as §1
[14] = Aqueous solubility; format: physicochemical; settings: read-out: S; outline: as §2
Escherichia coli [15] = assay: In vivo potency against acute systemic infection in mouse caused by Escherichia coli vogel on subcutaneous injection.; format: functional; settings: sc, read-out: PD50; outline: as §3
Providencia rettgeri = assay: In vitro antibacterial activity against gram negative Providencia rettgeri M-1771.; format: functional
Klebsiella pneumoniae [16] = assay: In vitro antibacterial activity against gram negative Klebsiella pneumoniae MGH-2.; format: functional
[17] = Solubility (at pH 4); format: physicochemical; settings: buffer, read-out: S; outline: as §2
Streptococcus pyogenes = assay: In vitro antibacterial activity against gram positive Streptococcus pyogenes C-203.; format: functional
Staphylococcus aureus [18] = assay: In vitro antibacterial activity against gram positive Staphylococcus aureus UC76.; format: functional
Klebsiella pneumoniae [19] = assay: In vitro antibacterial activity against gram negative Klebsiella pneumoniae. MGH-2; format: functional

Row | SMILES | MIC (Pseudomonas aeruginosa) [µg/mL] | MIC (Enterobacter cloacae) [µg/mL] | ED50 (Streptococcus pneumoniae [1]) [mg/kg] | MIC (Escherichia coli [2]) [µg/mL] | solubility [3] [µg/mL] | MIC (Staphylococcus aureus [4]) [µg/mL] | MIC (Enterococcus faecalis) [µg/mL] | ED50 (Mus musculus [5]) [mg/kg] | MIC (Streptococcus pneumoniae [7]) [µg/mL] | ED50 (Mus musculus [8]) [mg/kg] | Cleavage [9] [µg/mL] | ED50 (Streptococcus pneumoniae [10]) [mg/kg] | ED50 (Mus musculus [11]) [mg/kg] | ED50 (Escherichia coli [13]) [mg/kg] | solubility ([14]; water (aqueous)) [µg/mL] | ED50 (Escherichia coli [15]) [mg/kg] | MIC (Providencia rettgeri) [µg/mL] | solubility [17] [µg/mL] | MIC (Streptococcus pyogenes) [µg/mL] | MIC (Staphylococcus aureus [18]) [µg/mL] | also measured
1 | Nc1c(F)c(N2CCC(N)C2)c(F)c2c1c(=O)c(C(=O)O)cn2C1CC1 (stereo not given) | 0.05 (≈ 0.137 µM) | 0.006 (≈ 0.0165 µM) | 20 | 0.006 (≈ 0.0165 µM) | 100 (≈ 274 µM) | 0.013 (≈ 0.0357 µM) | 0.025 (≈ 0.0686 µM) | 6 | 0.006 (≈ 0.0165 µM) | 24 | 0.25 | 9 | 16 | 2 | 2400 (≈ 6590 µM) | 0.4 | 0.025 (≈ 0.0686 µM) | 3200 (≈ 8780 µM) | 0.025 (≈ 0.0686 µM) | 0.006 (≈ 0.0165 µM) | solubility [6]: 80 µg/mL (≈ 220 µM); ED50 (Mus musculus [12]): 4 mg/kg; MIC (Klebsiella pneumoniae [16]): 0.006 µg/mL (≈ 0.0165 µM)
2 | C[C@@H](N)C(=O)NC1CCN(c2nc3c(cc2F)c(=O)c(C(=O)O)cn3C2CC2)C1.Cl.O (stereo not given in full) | 1.6 | 0.8 | > 100 | 0.8 | 189000 | 0.4 | 0.2 | – | 0.25 | – | 2.5 | 3 | – | 22.5 | > 250000 | 5.1 | 1.6 | 262000 | 0.013 | 0.05 | MIC (Klebsiella pneumoniae [19]): 0.8 µg/mL; solubility ([14]; pH 7.4 phosphate buffer): 60 µg/mL
3 | C[C@H](N)C(=O)NC1CCN(c2c(F)cc3c(=O)c(C(=O)O)cn(C4CC4)c3c2F)C1.Cl.O (stereo not given in full) | 0.4 | 0.2 | 13 | 0.2 | 7200 | 0.2 | 0.4 | 4 | 0.1 | 12 | 1 | 9 | 13 | 2 | 31000 | 0.3 | 0.2 | 25000 | 0.1 | 0.05 | solubility [6]: 90 µg/mL; ED50 (Mus musculus [12]): 2 mg/kg; MIC (Klebsiella pneumoniae [16]): 0.2 µg/mL
4 | C[C@H](N)C(=O)N[C@H]1CCN(c2nc3c(cc2F)c(=O)c(C(=O)O)cn3C2CC2)C1.Cl.O | 3.1 | 0.8 | 25 | 0.8 | > 350000 | 3.1 | 1.6 | 10 | 0.8 | 22 | 5 | 12 | 3 | 1.3 | > 350000 | 0.4 | 3.1 | > 350000 | 0.8 | 0.8 | MIC (Klebsiella pneumoniae [19]): 1.6 µg/mL; ED50 (Mus musculus [12]): 2 mg/kg; solubility ([14]; pH 7.4 phosphate buffer): 20 µg/mL
5 | Cl.NC1CCN(c2c(F)cc3c(=O)c(C(=O)O)cn(C4CC4)c3c2F)C1 (stereo not given) | 0.05 | 0.025 | 15 | 0.013 | 3000 | 0.025 | 0.05 | 2 | 0.05 | 7 | 0.1 | 6 | 7 | 1 | 15000 | 0.2 | 0.05 | 2400 | 0.05 | 0.006 | solubility [6]: 80 µg/mL; ED50 (Mus musculus [12]): 3 mg/kg; MIC (Klebsiella pneumoniae [16]): 0.025 µg/mL
6 | N[C@@H]1CCN(c2nc3c(cc2F)c(=O)c(C(=O)O)cn3C2CC2)C1 | 0.4 (≈ 1.2 µM) | 0.025 (≈ 0.0752 µM) | 45 | 0.013 (≈ 0.0391 µM) | – | 0.2 (≈ 0.602 µM) | 0.2 (≈ 0.602 µM) | – | 0.1 (≈ 0.301 µM) | – | 0.5 | 34 | – | 0.5 | – | 0.4 | 0.05 (≈ 0.15 µM) | – | 0.2 (≈ 0.602 µM) | 0.05 (≈ 0.15 µM) | MIC (Klebsiella pneumoniae [19]): 0.025 µg/mL (≈ 0.0752 µM)
7 | N[C@H]1CCN(c2nc3c(cc2F)c(=O)c(C(=O)O)cn3C2CC2)C1 | 0.1 (≈ 0.301 µM) | 0.013 (≈ 0.0391 µM) | 19 | 0.006 (≈ 0.0181 µM) | – | 0.05 (≈ 0.15 µM) | 0.1 (≈ 0.301 µM) | 9 | 0.05 (≈ 0.15 µM) | 19 | 0.25 | 14 | 4 | 0.8 | – | 0.4 | 0.025 (≈ 0.0752 µM) | – | 0.05 (≈ 0.15 µM) | 0.013 (≈ 0.0391 µM) | MIC (Klebsiella pneumoniae [19]): 0.013 µg/mL (≈ 0.0391 µM); ED50 (Mus musculus [12]): 2 mg/kg
8 | NC(=O)CC[C@H](N)C(=O)NC1CCN(c2nc3c(cc2F)c(=O)c(C(=O)O)cn3C2CC2)C1 (stereo not given in full) | > 25 | 6.3 (≈ 13.7 µM) | – | 6.3 (≈ 13.7 µM) | 1400 (≈ 3040 µM) | 3.1 (≈ 6.73 µM) | 6.3 (≈ 13.7 µM) | – | 12.5 (≈ 27.1 µM) | – | 5 | – | – | 4.8 | 6100 (≈ 13200 µM) | 0.4 | 25 (≈ 54.3 µM) | 3100 (≈ 6730 µM) | 12.5 (≈ 27.1 µM) | 0.8 (≈ 1.74 µM) | MIC (Klebsiella pneumoniae [19]): 12.5 µg/mL (≈ 27.1 µM); solubility ([14]; pH 7.4 phosphate buffer): 50 µg/mL (≈ 109 µM)
9 | C[C@H](N)C(=O)NC1CCN(c2nc3c(cc2F)c(=O)c(C(=O)O)cn3C2CC2)C1.Cl.O (stereo not given in full) | 3.1 | 0.2 | 28 | 0.4 | > 350000 | 3.1 | 1.6 | 7 | 0.8 | 15 | 0.75 | 10 | 7 | 1 | > 300000 | 0.6 | 1.6 | > 350000 | 0.4 | 0.8 | MIC (Klebsiella pneumoniae [19]): 0.8 µg/mL; ED50 (Mus musculus [12]): 5 mg/kg; solubility ([14]; pH 7.4 phosphate buffer): 80 µg/mL
